According to ChEMBL document CHEMBL2384922, “Synthesis and evaluation of carbamoylmethylene linked prodrugs of BMS-582949, a clinical p38α inhibitor” (Bioorg Med Chem Lett, 2013):
Values after ≈ are worked out from the molar mass of the structure shown. One block for each compound: values may come before it.

Tests used:
[1] = Aqueous solubility of the compound at pH 6.5; format: physicochemical
[2] = Aqueous solubility of the compound at pH 1; format: physicochemical
[3] = Half life of the compound at pH 7.4 at 37 degC by solution stability test; format: physicochemical; conditions: buffer
Summary of the method: (§1)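 Chemical stability in aqueous solution at 37 °C, at pH 1.0 or pH 7.4. Half-life determined for each condition, in hours.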

[4] = Half life of the compound at pH 1 at 37 degC by solution stability test; format: physicochemical; conditions: buffer; summary of the method: as §1
Rattus norvegicus [5] = assay: Tmax in rat assessed as parent compound BMS-582949 at 142 mg/kg, po administered in 0.75% methocel vehicle as suspension; format: ADME, organism-based; set-up: dose 142 mg/kg, route oral; conditions: in vivo
Summary of the method: (§2)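 Oral dosing to rats as a methocel suspension. Prodrug given at 142 mpk (equivalent to 100 mpk of parent); parent given at 100 mpk. Parent drug measured in plasma over 24 h, giving Cmax, Tmax and AUC0–24h. The prodrug itself was also monitored in plasma.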

[6] = Aqueous solubility of the compound at pH 3.1; format: physicochemical
[7] = Aqueous solubility of the compound at pH 4.6; format: physicochemical
Rattus norvegicus [8] = assay: AUC (0 to 24 hrs) in rat assessed as parent compound BMS-582949 at 14.2 mg/kg, po administered in 1:1 PEG 300/water as vehicle; format: ADME, organism-based, Plasma; set-up: time < 24 hr, dose 14.2 mg/kg, route oral; conditions: in vivo
Summary of the method: (§3)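 Oral dosing to rats as a solution in 1:1 PEG 300/water. Prodrug given at 14.2 mpk (equivalent to 10 mpk of parent); parent given at 10 mpk. Plasma levels of the parent drug measured over 24 h, giving Cmax, Tmax and AUC0–24h. The prodrug itself was also monitored in plasma.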

Rattus norvegicus [9] = assay: Cmax in rat assessed as parent compound BMS-582949 at 14.2 mg/kg, po administered in 1:1 PEG 300/water as vehicle; format: ADME, organism-based; set-up: dose 14.2 mg/kg, route oral; conditions: in vivo; summary of the method: as §3
Rattus norvegicus [10] = assay: AUC (0 to 24 hrs) in rat assessed as parent compound BMS-582949 at 142 mg/kg, po administered in 0.75% methocel vehicle as suspension; format: ADME, organism-based, Plasma; set-up: time < 24 hr, dose 142 mg/kg, route oral; conditions: in vivo; summary of the method: as §2
Rattus norvegicus [11] = assay: Cmax in rat assessed as parent compound BMS-582949 at 142 mg/kg, po administered in 0.75% methocel vehicle as suspension; format: ADME, organism-based; set-up: dose 142 mg/kg, route oral; conditions: in vivo; summary of the method: as §2
Rattus norvegicus [12] = assay: Tmax in rat assessed as parent compound BMS-582949 at 14.2 mg/kg, po administered in 1:1 PEG 300/water as vehicle; format: ADME, organism-based; set-up: dose 14.2 mg/kg, route oral; conditions: in vivo; summary of the method: as §3
[13] = Half life of the compound at pH 7.5 at 25 degC by solution stability test; format: physicochemical; conditions: buffer
[14] = AUC (0 to 24 hrs) in rat at 100 mg/kg, po administered in 0.75% methocel vehicle as suspension; format: ADME, organism-based; set-up: time < 24 hr, dose 100 mg/kg, route oral; conditions: plasma; summary of the method: as §2
[15] = Tmax in rat at 100 mg/kg, po administered in 0.75% methocel vehicle as suspension; format: ADME, organism-based; set-up: dose 100 mg/kg, route oral; conditions: in vivo; summary of the method: as §2
[16] = AUC (0 to 24 hrs) in rat at 10 mg/kg, po administered with 1:1 PEG 300/water as vehicle; format: ADME, organism-based; set-up: time < 24 hr, dose 10 mg/kg, route oral; conditions: plasma; summary of the method: as §3
[17] = Tmax in rat at 10 mg/kg, po administered with 1:1 PEG 300/water as vehicle; format: ADME, organism-based; set-up: dose 10 mg/kg, route oral; conditions: in vivo; summary of the method: as §3
[18] = Cmax in rat at 100 mg/kg, po administered in 0.75% methocel vehicle as suspension; format: ADME, organism-based; set-up: dose 100 mg/kg, route oral; conditions: in vivo; summary of the method: as §2
[19] = Cmax in rat at 10 mg/kg, po administered with 1:1 PEG 300/water as vehicle; format: ADME, organism-based; set-up: dose 10 mg/kg, route oral; conditions: in vivo; summary of the method: as §3

Compound: CCCN(C(=O)OCOC(=O)/C=C/C(=O)O)C(=O)c1cn2ncnc(Nc3cc(C(=O)NC4CC4)ccc3C)c2c1C
Tmax (Rattus norvegicus [5]): 6 h
solubility [6]: 105 µg/mL (≈ 181 µM)
solubility [7]: 367 µg/mL (≈ 634 µM)
solubility [1]: 883 µg/mL (≈ 1530 µM)
AUC (Rattus norvegicus [8]): 52 µM·h
solubility [2]: 1180 µg/mL (≈ 2040 µM)
half-life [3]: 2310 min
Cmax (Rattus norvegicus [9]): 4.6 µM
AUC (Rattus norvegicus [10]): 213.9 µM·h
half-life [4]: 4760 min
Cmax (Rattus norvegicus [11]): 21.1 µM
Tmax (Rattus norvegicus [12]): 4 h

Compound: CCCNC(=O)c1cn2ncnc(Nc3cc(C(=O)N(C(=O)OCOP(=O)(O)O)C4CC4)ccc3C)c2c1C
half-life [3]: < 15 min
half-life [4]: 1230 min

Compound: O=C(OCOP(=O)(O)O)OC1Cc2ccccc2C1
half-life [13]: 0.0403 days

Compound: CCCNC(=O)c1cn2ncnc(N(C(=O)OCOC(=O)/C=C/C(=O)O)c3cc(C(=O)NC4CC4)ccc3C)c2c1C
solubility [1]: 1150 µg/mL (≈ 1990 µM)
solubility [2]: 8 µg/mL (≈ 13.8 µM)
half-life [3]: 876 min
half-life [4]: 7740 min

Compound: CCCNC(=O)c1cn2ncnc(N(C(=O)OCOC(=O)[C@H](C)N)c3cc(C(=O)NC4CC4)ccc3C)c2c1C.Cl.Cl
half-life [3]: < 15 min
half-life [4]: 192 min

Compound: CCCN(C(=O)OCOC(=O)[C@H](C)N)C(=O)c1cn2ncnc(Nc3cc(C(=O)NC4CC4)ccc3C)c2c1C.Cl.Cl
half-life [3]: < 15 min
half-life [4]: 192 min

Results, then the compound that gave them:

solubility [1]: 1570 µg/mL (≈ 2710 µM)
solubility [2]: 166 µg/mL (≈ 287 µM)
half-life [3]: 1310 min
half-life [4]: 2070 min
Compound: CCCNC(=O)c1cn2ncnc(Nc3cc(C(=O)N(C(=O)OCOC(=O)/C=C/C(=O)O)C4CC4)ccc3C)c2c1C

half-life [3]: < 15 min
half-life [4]: 510 min
Compound: CCCNC(=O)c1cn2ncnc(N(C(=O)OCOP(=O)(O)O)c3cc(C(=O)NC4CC4)ccc3C)c2c1C

half-life [3]: < 15 min
half-life [4]: 1610 min
Compound: CCCN(C(=O)OCOP(=O)(O)O)C(=O)c1cn2ncnc(Nc3cc(C(=O)NC4CC4)ccc3C)c2c1C

half-life [13]: 48 days
Compound: COc1ccc(CCNC(=O)OCOP(=O)(O)O)cc1OC

half-life [3]: < 15 min
half-life [4]: 180 min
Compound: CCCNC(=O)c1cn2ncnc(Nc3cc(C(=O)N(C(=O)OCOC(=O)[C@H](C)N)C4CC4)ccc3C)c2c1C.Cl

AUC(0-t) at 24 h [14]: 5.6 µM·h
Tmax [15]: 1.7 h
AUC(0-t) at 24 h [16]: 53.3 µM·h
Tmax [17]: 1 h
Cmax [18]: 800 nM
Cmax [19]: 6.5 µM
Compound: CCCNC(=O)c1cn2ncnc(Nc3cc(C(=O)NC4CC4)ccc3C)c2c1C [BMS-582949]
